Screening data from PubChem.
VIM-2 inh: inhibitors of Pseudomonas aeruginosa VIM-2 metallo-beta-lactamase; purified VIM-2, nitrocefin hydrolysis, epi-absorbance fluorescence; inhibition, % at 5.6 µM; hit rate 0.89% among 290,000; AID 1527;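 active = inhibition above the mean of all tested compounds plus 3 SD, cutoff set per screening run, cut at about 7.5% in these data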;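 also: red hydrolysis product quenches plate fluorescence so inhibitors raise well fluorescence; 0% = enzyme with DMSO and 100% = DMSO without enzyme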
HKDC1 inh: inhibitors of human hexokinase HKDC1; hit rate 0.16% among 340,000; recombinant HKDC1, G6PDH/diaphorase resazurin coupled fluorescence; Q2TB90; inhibition, % at 20 µM;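 active = inhibition above about 35% when tested at 20 µM, limit read from the data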;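 also: plate controls were DMSO wells with enzyme for no effect and DMSO wells lacking enzyme for full effect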
Target sequence (Q2TB90 whole entry, looked up): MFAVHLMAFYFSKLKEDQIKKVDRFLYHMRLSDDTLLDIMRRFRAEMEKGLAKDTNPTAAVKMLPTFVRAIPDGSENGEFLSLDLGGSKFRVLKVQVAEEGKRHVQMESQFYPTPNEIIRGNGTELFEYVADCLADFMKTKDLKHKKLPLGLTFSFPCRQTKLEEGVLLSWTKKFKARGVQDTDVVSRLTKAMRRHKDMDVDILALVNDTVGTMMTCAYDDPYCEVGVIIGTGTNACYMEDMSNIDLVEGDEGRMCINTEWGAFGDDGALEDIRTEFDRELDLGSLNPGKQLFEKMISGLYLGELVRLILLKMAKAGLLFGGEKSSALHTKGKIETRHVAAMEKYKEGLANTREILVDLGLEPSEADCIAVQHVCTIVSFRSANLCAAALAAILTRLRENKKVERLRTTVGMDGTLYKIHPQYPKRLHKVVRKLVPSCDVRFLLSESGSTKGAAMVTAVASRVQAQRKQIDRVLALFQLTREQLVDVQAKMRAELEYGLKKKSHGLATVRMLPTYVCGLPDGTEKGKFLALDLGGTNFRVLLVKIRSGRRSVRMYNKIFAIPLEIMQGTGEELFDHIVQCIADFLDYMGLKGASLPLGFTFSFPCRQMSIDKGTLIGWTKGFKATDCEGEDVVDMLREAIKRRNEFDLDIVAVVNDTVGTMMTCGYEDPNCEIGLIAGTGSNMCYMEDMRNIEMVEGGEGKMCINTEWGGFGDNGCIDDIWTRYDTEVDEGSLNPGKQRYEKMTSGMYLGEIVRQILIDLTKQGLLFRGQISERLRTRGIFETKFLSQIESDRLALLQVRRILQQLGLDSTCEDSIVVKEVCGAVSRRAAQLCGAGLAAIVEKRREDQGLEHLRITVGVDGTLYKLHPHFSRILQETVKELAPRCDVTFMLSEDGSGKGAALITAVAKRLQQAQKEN
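Test system: recombinant HKDC1 (HK5) hexokinase enzyme, produced in-house / Doses: 20 µM test compound, 1% DMSO / Timing: 90 min, room temperature / Detection: G6PDH/diaphorase-coupled fluorescence, 1 mM NADP, 100 µM resazurin, 525/613 nm / Control set: DMSO wells with and without enzyme mix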
IMP-1 inhibitor: inhibitors of Pseudomonas aeruginosa IMP-1 metallo-beta-lactamase; inhibition, % at 5.6 µM; hit rate 0.45% among 290,000; purified IMP-1, nitrocefin hydrolysis, epi-absorbance fluorescence;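 active = inhibition above the mean plus 3 SD of all compounds in the same screening run, cut at about 4.5% in these data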;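 also: 0% = IMP-1 with DMSO and 100% = DMSO wells lacking enzyme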
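System – purified recombinant IMP-1 beta-lactamase · Input – IMP-1 dispensed at 0.2 nM · Timing – 15 min preincubation plus 25 min reaction at 25 °C · Signal – Epi-absorbance fluorescence, 480 nm excitation, 530 nm emission · Measure – percent IMP-1 inhibition derived from blank-referenced optical density · Controls – Enzyme-plus-DMSO low control, enzyme-free DMSO high control · Replication – singlicate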
MIN6 prolif: MIN6 beta-cell proliferation induction. AID 2380. MIN6 cells proliferation, ATPlite luminescence, 48 h; cells starved in 0.2% serum; 100% = growth in 10% serum. proliferation, % at 10 µM. hit rate 0.29% among 330,000;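 active = compounds whose signal lies at least 3.5 SD above the mean of all wells on their plate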;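 also: 0% = DMSO-treated cells in low-serum medium and 100% = 10% serum control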
PvdQ inh: blocks Pseudomonas aeruginosa PvdQ acylase activity. purified PvdQ acylase, fluorescence plate reader. AID 488965. hit rate 0.063% among 340,000. inhibition, % at 10 µM; in the data active = inhibition above about 30%, passing the limit was not always enough;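 also: 0% = vehicle neutral wells and 100% = reference inhibitor wells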
ATG4B inh: blocks human ATG4B protease cleavage of LC3 substrate. inhibition, % at 8.33 µM. ATG4B cleavage of LC3-PLA2, NBD-HPC fluorescence, 1 h. hit rate 0.51% among 340,000; in the data active = inhibition above about 40%
ATG4B conf: confirmation of human ATG4B inhibitors. inhibition, % at 8.33 µM. shares compounds with ATG4B inh. ATG4B protease fluorescent substrate cleavage assay. hit rate 92% among 320; in the data active = inhibition above about 39%
PLA2 counter: inhibits human PLA2, flagging false ATG4B inhibitors. shares compounds with ATG4B inh. purified PLA2, NBD-C6-HPC fluorescence, 45 min. inhibition, % at 8.33 µM. hit rate 66% among 1,600; in the data active = inhibition above about 50%
Starred values were filed as active, the others as inactive. Shown are actives, neighbours in structure and some others; about 2% of the full set was active somewhere.

How did COc1ccc(-c2nnc(Nc3ccc(CC(N)=O)cc3)c3ccccc23)cc1 do in these assays?
VIM-2 inh: -1; HKDC1 inh: 1; IMP-1 inhibitor: 1; MIN6 prolif: 0; PvdQ inh: 12; ATG4B inh: 93*; PLA2 counter: 92*

Results for COc1ccc(-c2nc(CS(=O)(=O)CC(=O)NCc3ccccc3OC)c(C)o2)cc1 ?
VIM-2 inh: 0; HKDC1 inh: -3; IMP-1 inhibitor: 0; MIN6 prolif: -5; PvdQ inh: -1; ATG4B inh: 5

How did Nc1ncc(Br)cc1S(=O)(=O)Nc1cc(C(F)(F)F)cc(C(F)(F)F)c1 do in these assays?
VIM-2 inh: -4; HKDC1 inh: 10; IMP-1 inhibitor: 2; MIN6 prolif: -4; PvdQ inh: -16; ATG4B inh: 57*; ATG4B conf: 56*; PLA2 counter: 47

How did COc1cccc(N2C(=NC(=O)C3CCCO3)SC3CS(=O)(=O)CC32)c1 (stereo not drawn) do in these assays?
VIM-2 inh: -3; HKDC1 inh: 1; IMP-1 inhibitor: -3; MIN6 prolif: -3; PvdQ inh: -11; ATG4B inh: 9

Results for O=C(O)c1cc(-c2ccco2)nn1-c1ccc(Cl)cc1 ?
VIM-2 inh: 1; HKDC1 inh: 3; IMP-1 inhibitor: -1; PvdQ inh: -7; ATG4B inh: 43*; PLA2 counter: 17

How did C=CCn1c(N)cc(=O)nc1SCC(=O)NC(C)c1ccccc1 (stereo not drawn) do in these assays?
VIM-2 inh: -1; HKDC1 inh: -9; IMP-1 inhibitor: -4; MIN6 prolif: 1; PvdQ inh: -3; ATG4B inh: -4

How did Cc1cc(/C=C2\Cc3ccccc3C2=O)c(C)n1-c1ccccc1 do in these assays?
VIM-2 inh: -1; HKDC1 inh: 2; IMP-1 inhibitor: -2; MIN6 prolif: -5; PvdQ inh: inconclusive; ATG4B inh: 62*; PLA2 counter: 62*

Results for CC(C)CNc1nc(N)c([N+](=O)[O-])c(NC2CCCCC2)n1 ?
VIM-2 inh: -3; HKDC1 inh: 0; IMP-1 inhibitor: -1; MIN6 prolif: 0; PvdQ inh: -6; ATG4B inh: -7

What do the screens show for `CC1CCN(C(C)C(=O)Nc2ccccc2-c2ccccc2)CC1` (stereo not drawn)?
VIM-2 inh: -3; HKDC1 inh: -2; IMP-1 inhibitor: -2; MIN6 prolif: -4; PvdQ inh: -8; ATG4B inh: 43*; PLA2 counter: 53*

What do the screens show for `Cc1ccsc1/C=C1\Oc2cc(OCC(=O)c3ccccc3)ccc2C1=O`?
VIM-2 inh: -2; HKDC1 inh: -7; IMP-1 inhibitor: -4; MIN6 prolif: 0; PvdQ inh: -2; ATG4B inh: -10

Results for Cn1c(C(=O)NCCCN2CCN(c3ccc(F)cc3)CC2)cc2c(=O)n(C)c3ccccc3c21 ?
HKDC1 inh: 9; PvdQ inh: -4; ATG4B inh: -6

Results for Clc1ccccc1-c1nnc2sc(-c3ccncc3)nn12 ?
VIM-2 inh: -4; HKDC1 inh: -6; IMP-1 inhibitor: -3; MIN6 prolif: -2; PvdQ inh: 1; ATG4B inh: 2

Results for CC(C)c1ccc(NC2CCCN(C(=O)c3n[nH]c4c3CCC4)C2)cc1 (stereo not drawn) ?
VIM-2 inh: -6; HKDC1 inh: 5; IMP-1 inhibitor: -3; MIN6 prolif: -3; PvdQ inh: -13; ATG4B inh: 55*; ATG4B conf: 60*; PLA2 counter: 43

What do the screens show for `O=C(Oc1c(-c2ccccc2)c(=O)n2c3c(cccc13)CC2)c1ccccc1`?
VIM-2 inh: -2; HKDC1 inh: 7; IMP-1 inhibitor: -2; MIN6 prolif: -3; ATG4B inh: 70*; PLA2 counter: 65*
